{"source": "ChEMBL document CHEMBL3244304", "about": "“Correlation of biological activity and high-pressure liquid chromatographic retention index for a series of propranolol, barbiturate, and anthranilic acid analogues” (J Med Chem, 1979)", "key": {"[1]": {"experiment": "Octanol-buffer partition coefficient, log P of the compound at pH 8.0 by ultraviolet spectroscopy", "format": "physicochemical", "outline": "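Drug distributed between an octanol phase and an aqueous buffer at pH 8.0, the same way as the pH 7.0 phosphate-buffer method. Drug in each phase quantified by ultraviolet spectroscopy, and the log of the octanol/buffer distribution ratio was reported.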"}, "[2]": {"experiment": "Retention index of the compound by HPLC method", "format": "physicochemical"}, "[3]": {"experiment": "Octanol-water partition coefficient, log P of nonionized form of compound", "format": "physicochemical"}, "Oryctolagus cuniculus": {"species": "Oryctolagus cuniculus", "experiment": "Hypnotic activity in rabbit", "format": "functional", "outline": "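Rabbits; value expressed as negative log of the minimum effective dose (mol/kg).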"}, "[4]": {"experiment": "Inhibition of Arbacia egg cell division", "format": "functional", "outline": "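Arbacia egg cell division; value expressed as negative log of the molar drug concentration needed to reduce cell division 50%.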"}}}
{"smiles": "O=C(O)c1ccccc1NS(=O)(=O)c1ccccc1", "values": [{"measurement": "logD", "setting": "[1]", "result": -0.46}, {"measurement": "Retention_index", "setting": "[2]", "result": 530}]}
{"smiles": "O=C(O)c1ccccc1NS(=O)(=O)c1ccc(F)cc1", "values": [{"measurement": "logD", "setting": "[1]", "result": 0.03}, {"measurement": "Retention_index", "setting": "[2]", "result": 565}]}
{"smiles": "Cc1ccc(S(=O)(=O)Nc2ccccc2C(=O)O)cc1", "values": [{"measurement": "logD", "setting": "[1]", "result": 0.05}, {"measurement": "Retention_index", "setting": "[2]", "result": 606}]}
{"smiles": "O=C(O)c1ccccc1NS(=O)(=O)c1ccc(Cl)cc1", "values": [{"measurement": "logD", "setting": "[1]", "result": 0.54}, {"measurement": "Retention_index", "setting": "[2]", "result": 656}]}
{"smiles": "O=C(O)c1ccccc1NS(=O)(=O)c1ccc([N+](=O)[O-])cc1", "values": [{"measurement": "logD", "setting": "[1]", "result": -0.03}, {"measurement": "Retention_index", "setting": "[2]", "result": 586}]}
{"smiles": "O=C(O)c1ccccc1NS(=O)(=O)c1ccc(Br)cc1", "values": [{"measurement": "logD", "setting": "[1]", "result": 0.83}, {"measurement": "Retention_index", "setting": "[2]", "result": 678}]}
{"smiles": "CCC1(CCC(C)C)C(=O)NC(=O)NC1=O", "note": "[AMOBARBITAL]", "values": [{"measurement": "Retention_index", "setting": "[2]", "result": 681}, {"measurement": "logP", "setting": "[3]", "result": 1.95}]}
{"smiles": "C=CCC1(C(C)C)C(=O)NC(=O)NC1=O", "note": "[APROBARBITAL]", "values": [{"measurement": "pMED", "setting": "Oryctolagus cuniculus", "result": 3.6}, {"measurement": "Retention_index", "setting": "[2]", "result": 552}, {"measurement": "logP", "setting": "[3]", "result": 1.15}]}
{"smiles": "CCC1(CC)C(=O)NC(=O)NC1=O", "note": "[BARBITAL]", "values": [{"measurement": "pMED", "setting": "Oryctolagus cuniculus", "result": 3.09}, {"measurement": "Retention_index", "setting": "[2]", "result": 423}, {"measurement": "logP", "setting": "[3]", "result": 0.65}]}
{"smiles": "O=C1CC(=O)NC(=O)N1", "note": "[BARBITURIC ACID]", "values": [{"measurement": "Retention_index", "setting": "[2]", "result": 53}, {"measurement": "logP", "setting": "[3]", "result": -1.35}]}
{"smiles": "CCC(C)C1(CC)C(=O)NC(=O)NC1=O", "note": "(centres undefined) [BUTABARBITAL]", "values": [{"measurement": "pMED", "setting": "Oryctolagus cuniculus", "result": 3.63}, {"measurement": "Retention_index", "setting": "[2]", "result": 600}, {"measurement": "logP", "setting": "[3]", "result": 1.45}]}
{"smiles": "C=CCC1(CC(C)C)C(=O)NC(=O)NC1=O", "note": "[BUTALBITAL]", "values": [{"measurement": "Retention_index", "setting": "[2]", "result": 616}, {"measurement": "logP", "setting": "[3]", "result": 1.45}]}
{"smiles": "CCCCC1(CC)C(=O)NC(=O)NC1=O", "note": "[BUTETHAL]", "values": [{"measurement": "pMED", "setting": "Oryctolagus cuniculus", "result": 3.72}, {"measurement": "Retention_index", "setting": "[2]", "result": 610}, {"measurement": "logP", "setting": "[3]", "result": 1.65}, {"measurement": "pED50", "setting": "[4]", "result": 2.4}]}
{"smiles": "CCC1(C2=CCCCC2)C(=O)NC(=O)NC1=O", "note": "[CYCLOBARBITAL]", "values": [{"measurement": "Retention_index", "setting": "[2]", "result": 604}, {"measurement": "logP", "setting": "[3]", "result": 1.86}]}
{"smiles": "CN1C(=O)NC(=O)C(C)(C2=CCCCC2)C1=O", "note": "(centres undefined) [HEXOBARBITAL]", "values": [{"measurement": "Retention_index", "setting": "[2]", "result": 648}, {"measurement": "logP", "setting": "[3]", "result": 1.92}]}
{"smiles": "CCC1(CC)C(=O)NC(=O)N(C)C1=O", "note": "[METHARBITAL]", "values": [{"measurement": "Retention_index", "setting": "[2]", "result": 532}, {"measurement": "logP", "setting": "[3]", "result": 1.21}]}
{"smiles": "C=CCC1(C(C)C#CCC)C(=O)N=C(O)N(C)C1=O", "note": "(centres undefined) [METHOHEXITAL]", "values": [{"measurement": "Retention_index", "setting": "[2]", "result": 776}, {"measurement": "logP", "setting": "[3]", "result": 2.19}]}
{"smiles": "CCCC(C)C1(CC)C(=O)NC(=O)NC1=O", "note": "(centres undefined) [PENTOBARBITAL]", "values": [{"measurement": "Retention_index", "setting": "[2]", "result": 686}, {"measurement": "logP", "setting": "[3]", "result": 1.95}]}
{"smiles": "CCC1(c2ccccc2)C(=O)NC(=O)NC1=O", "note": "[PHENOBARBITAL]", "values": [{"measurement": "Retention_index", "setting": "[2]", "result": 523}]}
{"smiles": "C=CCC1(C(C)CCC)C(=O)NC(=O)NC1=O", "note": "(centres undefined) [SECOBARBITAL]", "values": [{"measurement": "pMED", "setting": "Oryctolagus cuniculus", "result": 4.2}, {"measurement": "Retention_index", "setting": "[2]", "result": 728}, {"measurement": "logP", "setting": "[3]", "result": 2.15}]}
{"smiles": "C=CCC1(C(C)CCC)C(=O)N=C(S)NC1=O", "note": "(centres undefined) [THIAMYLAL]", "values": [{"measurement": "Retention_index", "setting": "[2]", "result": 760}, {"measurement": "logP", "setting": "[3]", "result": 3.2}]}
{"smiles": "CCCC(C)C1(CC)C(=O)NC(=S)NC1=O", "note": "(centres undefined) [THIOPENTAL]", "values": [{"measurement": "Retention_index", "setting": "[2]", "result": 732}, {"measurement": "logP", "setting": "[3]", "result": 3}]}
